Laboratory results taken from ChEMBL document CHEMBL1138062 (J Med Chem, 2006).
Activity calls are given as the source filed them. The calls are words filed in the database; no cut-off is given here.

Key:
[1] = Agonist activity at GABAA receptor in mouse cerebral cortical neurons assessed as induction of peak current at 3 mM relative to GABA by whole cell patch clamp method; format: functional
In short: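 Peak currents evoked by 3 mM test agent compared with a close to maximal GABA response (600 µM). Specificity was checked by pretreating cells with gabazine (100 µM) for 15 s, then co-applying gabazine (100 µM) with agonist (3 mM). Values are mean ± SE, N = 3–7.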

[2] = target: T1, GABA transporter 2 (Mus musculus) (UniProt P31651); assay: Inhibition of [3H]GABA uptake at mouse GABA transporter2 expressed in HEK293 cells at 1 mM; format: cell-based
T1 sequence (whole entry): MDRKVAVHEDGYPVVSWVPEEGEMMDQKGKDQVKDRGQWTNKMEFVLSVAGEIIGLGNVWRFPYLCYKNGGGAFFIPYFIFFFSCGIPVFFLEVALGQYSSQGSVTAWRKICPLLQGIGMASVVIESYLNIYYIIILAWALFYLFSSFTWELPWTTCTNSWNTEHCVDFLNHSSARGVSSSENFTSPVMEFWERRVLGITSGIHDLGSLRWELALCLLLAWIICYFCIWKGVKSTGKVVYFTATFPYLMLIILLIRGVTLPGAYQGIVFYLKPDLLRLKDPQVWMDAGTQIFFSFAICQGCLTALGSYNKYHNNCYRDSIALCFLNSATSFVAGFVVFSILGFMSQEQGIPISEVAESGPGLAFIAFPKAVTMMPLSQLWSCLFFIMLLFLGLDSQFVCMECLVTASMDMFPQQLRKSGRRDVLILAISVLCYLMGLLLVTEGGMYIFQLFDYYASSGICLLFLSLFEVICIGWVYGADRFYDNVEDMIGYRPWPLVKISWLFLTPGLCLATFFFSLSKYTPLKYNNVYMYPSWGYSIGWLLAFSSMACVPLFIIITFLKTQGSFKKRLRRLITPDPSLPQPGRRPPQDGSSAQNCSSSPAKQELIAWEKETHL

[3] = target: T2, GABA transporter 3 (Mus musculus) (UniProt P31649); assay: Inhibition of [3H]GABA uptake at mouse GABA transporter3 expressed in HEK293 cells at 1 mM; format: cell-based
T2 sequence (whole entry): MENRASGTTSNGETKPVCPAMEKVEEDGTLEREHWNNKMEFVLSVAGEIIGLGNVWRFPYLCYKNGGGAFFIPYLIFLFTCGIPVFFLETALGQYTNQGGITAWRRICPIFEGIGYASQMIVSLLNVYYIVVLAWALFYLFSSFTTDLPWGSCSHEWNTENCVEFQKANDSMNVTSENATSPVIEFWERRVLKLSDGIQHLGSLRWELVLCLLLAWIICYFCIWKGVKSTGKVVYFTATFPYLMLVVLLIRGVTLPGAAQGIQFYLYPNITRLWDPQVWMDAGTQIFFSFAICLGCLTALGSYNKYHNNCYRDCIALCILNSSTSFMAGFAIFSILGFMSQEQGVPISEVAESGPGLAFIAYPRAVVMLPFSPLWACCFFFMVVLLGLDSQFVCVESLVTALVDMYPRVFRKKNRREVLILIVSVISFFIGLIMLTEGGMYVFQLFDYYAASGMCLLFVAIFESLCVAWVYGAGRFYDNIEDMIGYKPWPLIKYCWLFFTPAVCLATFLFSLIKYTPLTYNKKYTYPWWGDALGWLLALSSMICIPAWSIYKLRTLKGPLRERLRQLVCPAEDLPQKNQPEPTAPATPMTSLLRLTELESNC

[4] = target: T3, GABA transporter 4 (Mus musculus) (UniProt P31650); assay: Inhibition of [3H]GABA uptake at mouse GABA transporter4 expressed in HEK293 cells at 1 mM; format: cell-based
T3 sequence (whole entry): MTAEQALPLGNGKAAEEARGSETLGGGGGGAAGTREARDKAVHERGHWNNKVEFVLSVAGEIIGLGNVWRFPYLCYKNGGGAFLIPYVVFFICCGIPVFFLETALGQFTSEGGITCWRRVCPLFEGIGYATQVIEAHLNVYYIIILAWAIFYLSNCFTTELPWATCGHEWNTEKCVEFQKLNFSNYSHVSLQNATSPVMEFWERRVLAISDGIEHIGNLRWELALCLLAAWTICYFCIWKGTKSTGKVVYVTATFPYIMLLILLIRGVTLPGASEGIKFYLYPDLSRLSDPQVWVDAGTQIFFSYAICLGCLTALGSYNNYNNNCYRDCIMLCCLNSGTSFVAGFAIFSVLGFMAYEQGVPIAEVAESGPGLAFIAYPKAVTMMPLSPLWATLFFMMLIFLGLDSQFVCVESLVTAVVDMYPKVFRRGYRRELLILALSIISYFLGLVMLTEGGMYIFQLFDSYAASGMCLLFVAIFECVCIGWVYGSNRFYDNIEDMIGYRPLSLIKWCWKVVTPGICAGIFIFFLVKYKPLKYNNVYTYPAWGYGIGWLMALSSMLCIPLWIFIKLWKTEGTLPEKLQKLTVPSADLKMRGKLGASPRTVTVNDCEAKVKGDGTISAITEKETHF

[5] = target: GABA-B receptor (rat); assay: Inhibition of [3H]GABA binding in GABAB receptor in rat brain synaptic membranes
[6] = target: Sodium- and chloride-dependent GABA transporter 1 (Mus musculus) (UniProt P31648); assay: Inhibition of [3H]GABA uptake at mouse GABA transporter1 expressed in HEK293 cells at 1 mM; format: cell-based
[7] = target: GABA-A receptor; anion channel; assay: Displacement of [3H]muscimol from GABAA receptor in rat brain synaptic membranes; format: cell membranes, Membrane
In short: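 Rat brain membrane preparations used for receptor binding. IC50 and Ki treated as log-normally distributed; mean and SEM calculated on the log scale, with the range given as the antilog of log mean ± SEM.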

[8] = organism: Mus musculus; assay: Inhibition of isoguvacine-induced current in mouse cerebral cortical neurons expressing GABAA receptor by whole cell patch clamp method; format: functional
In short: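 Test agent applied at a range of concentrations against isoguvacine-evoked currents. Currents normalized to the current induced by 20 µM isoguvacine. Mean ± SE from nine neurons. IC50 estimated by linear regression.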

SMILES | Activity [1] | inhibition [2] | inhibition [3] | inhibition [4] | IC50 [5] | inhibition [6] | Ki [7] | inhibition [8] | IC50 [7]
NCCc1nonc1O | 40% | inactive | inactive | inactive | 2 µM | inactive | 13 µM | Dose-dependent effect | 
NCCCCc1nonc1O | 0.8% | inactive | inactive | inactive | > 100 µM | inactive |  | Dose-dependent effect | > 100 µM
NCCCc1nonc1O | 14% | inactive | inactive | inactive | 25 µM | inactive | 27 µM | Dose-dependent effect | 
